Consider four compounds from ChEMBL document CHEMBL1142624, “Nematicidal constituents of the aerial parts of Lantana camara” (2000).

Holding throughout (type): functional
For assay [1], the system named is Meloidogyne incognita. The experiment in a line: Nematicidal activity against Meloidogyne incognita assessed as larval mortality at 1% drug concentration after 24 hrs. The method in brief:
(§1)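 Larvae were held in Petri dishes with test solutions diluted from stock to 1.0%, alongside a furadan standard and a distilled water control, at 28 ± 2 °C for up to 72 h. Each treatment was replicated twice. At 24, 48 and 72 h, one dish per treatment was scored for mortality under a stereomicroscope. Immobility was confirmed as irreversible by transfer to distilled water. Percent mortality was averaged over three replicates.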

For assay [2], the system named is Meloidogyne incognita. Briefly: Nematicidal activity against Meloidogyne incognita assessed as larval mortality at 1% drug concentration after 48 hrs. The method in brief:
as §1

The test system of assay [3] is Meloidogyne incognita. The experiment in a line: Nematicidal activity against Meloidogyne incognita assessed as larval mortality at 1% drug concentration after 72 hrs. The method in brief: as §1

As to `CNC(=O)Oc1cccc2c1OC(C)(C)C2` [CARBOFURAN], the Activity in assay [1], in assay [2] and in assay [3] was 100% in each case.

Turning to `CC(=O)O[C@@H]1C[C@@H](C)[C@H](C)[C@H]2C3=CC[C@@H]4[C@]56CC[C@@](O)(OC5)C(C)(C)C6CC[C@@]4(C)[C@]3(C)CC[C@]21C(=O)O` (some centres not stated) [CAMARINIC ACID], the Activity in assay [1], in assay [2] and in assay [3] was 100% in each case.

With `COc1ccc(-c2cc(=O)c3c(O)c(OC)c(O[C@@H]4O[C@H](COC(C)=O)[C@@H](O)[C@H](O)[C@H]4O)cc3o2)cc1` [LANTANONE], the Activity in assay [1] came out at 90%; in assay [2] it was 95%; in assay [3] it was 95%.

`COc1ccc(-c2cc(=O)c3c(O)c(OC)c(O[C@@H]4O[C@H](CO)[C@@H](O)[C@H](O)[C@H]4O)cc3o2)cc1` [LINAROSIDE]: the figures for the Activity in assay [1], in assay [2] and in assay [3] were 85%, 90% and 90%, respectively.
